This is an account of results in publication PMC7113852 (Antiviral Research, 2018).

Where two headings read alike, the source gives them in different places.

The subject of series [1] is ZIKV FB-GWUH-2016 strain. Nature of the series: ZIKV titer from compound-treated RPE cells, plaque assay on Vero-E6 cells. As to conditions: ZIKV, RPE cells; repeated CTG, CTxG and virus titration. It is filed as cell-based, Zika virus. In short, it runs like this: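 Medium for ZIKV infection: DMEM-F12 with 2% FBS, 2 mM L-glutamine, 0.25% sodium bicarbonate and 50 U/ml PenStrep, applied after 24 h growth of ~4 × 10^4 RPE cells/well. Test compound added in seven three-fold dilutions from 30 μM; infection at MOI 1. Media harvested at cytopathic effect (typically 24–72 hpi), serially diluted in PBS, plaque-titrated on Vero-E6 (PFU/ml). EC50 from variable-slope non-linear regression or Hill fit.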

For series [2], the system named is EV1. In words: microbe, parasite or virus in culture. It is filed as cell-based, Echovirus 1.
In series [3] the test system is EV1. Nature of the series: microbe, parasite or virus in culture. It counts as cell-based, Echovirus 1. This is another data set of the same source.
Series [4] has as its system RPE cells. Particulars: human.
In series [5] the test system is FLUAV (influenza A/WSN/33(H1N1) virus). In words: microbe, parasite or virus in culture. It is filed as cell-based.
A short description of series [6]: in vitro. Particulars: human.
Series [7] concerns HSV-1. In words: HSV-1 titer from compound-treated RPE cells, plaque assay on Vero-E6 cells. It counts as cell-based, Herpes simplex virus 1. Particulars: HSV-1, RPE cells; repeated CTG, CTxG and virus titration. In short, it runs like this: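 RPE cells (~4 × 10^4/well) grown 24 h, then switched to DMEM-F12 with 0.2% BSA, 2 mM L-glutamine, 0.35% NaHCO3 and 1 μg/mL TPCK-trypsin. Three-fold dilutions of test compound (seven concentrations from 30 μM); HSV-1 infection at MOI 1. Supernatants collected at cytopathic effect (typically 24–72 hpi), serially diluted in PBS, plaqued on Vero-E6 under overlay, fixed; titers as PFU/ml.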

Series [8] relates to HSV-1. In words: Viability and death of HSV-1-infected RPE cells. It counts as cell-based, Herpes simplex virus 1.
The subject of series [9] is FLUAV (influenza A/WSN/33(H1N1) virus). Nature of the series: microbe, parasite or virus in culture. It is filed as cell-based. Particulars: for EC50: Influenza A virus, H1N1|WSN, RPE.
For series [10], the system named is ZIKV FB-GWUH-2016 strain. Nature of the series: Viability and death of ZIKV-infected RPE cells. Particulars: for EC50: Zika virus, RPE. It counts as cell-based, Zika virus.
Series [11] relates to RVFV (rRVFVΔNSs::Katushka). Nature of the series: microbe, parasite or virus in culture. It is filed as cell-based, Rift Valley fever virus.
Series [12] concerns A549 cells.

As a reminder, the EC50 is the concentration needed to bring the measured effect to its halfway point. On to `Nc1ccn([C@@H]2O[C@H](CO)[C@@H](O)C2(F)F)c(=O)n1` [Gemcitabine], for which the “antiviral activity in repeat experiments” value in series [1], in series [2], in series [5] and in series [7] was “confirmed antiviral activity” each time. Moreover, the EC50 stood at 6960 nM in series [2] (Enterovirus B, read-out: EC50 other); 80 nM in series [3] (Enterovirus B, RPE, read-out: EC50 CTxG); 890 nM in series [5] (Influenza A virus, H1N1|WSN, read-out: EC50 other); 50 nM in series [8] (Human alphaherpesvirus 1, RPE, read-out: EC50 CTG); 250 nM in series [9] (read-out: EC50 CTG); 1020 nM in series [9] (read-out: EC50 CTxG). In addition, the results for the EC50 in series [10] (read-out: EC50 CTG) and in series [10] (read-out: EC50 CTxG) were 920 nM and 70 nM, respectively. The “SI (minimal selectivity index, CC50/EC50)” value was over 4 in series [3]; over 500 in series [8] (HSV-1, RPE cells); over 29 in series [9]; 23 in series [10] (ZIKV, RPE cells). Also, the figures for the CC50 in series [4], in series [6] (CC50 CTG) and in [6] (CC50 CTxG) were 21800 nM, over 30000 nM and over 30000 nM, respectively.

With Bortezamib, the “screen hit against RVFV” value in series [11] is listed as “identified”. For the same molecule, the EC50 in series [11] (read-out: EC50 other) was under 390 nM. In series [12], this molecule registered a CC50 of over 100000 nM.
